According to ChEMBL document CHEMBL3603811, “Design, chemical synthesis and biological evaluation of 3-spiromorpholinone/3-spirocarbamate androsterone derivatives as inhibitors of 17β-hydroxysteroid dehydrogenase type 3” (Bioorg Med Chem, 2015):

Key:
[1] = target: T1, 17-beta-hydroxysteroid dehydrogenase type 3 (Rattus norvegicus) (UniProt O54939); experiment: Inhibition of 17beta-HSD3 in rat testes microsomes using [14C]-4-androstene-3,17-dione as substrate measured based on 18% of initial enzyme transformation at 1 uM after 2 hrs; conditions: Testis
T1 sequence (whole entry): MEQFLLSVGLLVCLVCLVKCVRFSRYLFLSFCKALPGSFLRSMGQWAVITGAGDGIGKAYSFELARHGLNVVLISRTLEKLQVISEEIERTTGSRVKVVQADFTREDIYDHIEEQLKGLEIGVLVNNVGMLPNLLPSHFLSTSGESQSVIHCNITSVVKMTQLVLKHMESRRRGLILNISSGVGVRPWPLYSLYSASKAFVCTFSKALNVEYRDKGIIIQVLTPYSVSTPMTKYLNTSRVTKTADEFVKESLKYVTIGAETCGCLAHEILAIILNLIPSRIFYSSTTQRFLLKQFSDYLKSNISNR
In short: (§1)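 Rat testis microsomes: homogenate in phosphate/sucrose/EDTA buffer pH 7.5 with protease inhibitors, spun 12,500g, then pellet from 100,000g, at 4 °C. Reaction 2 h at 37 °C in 50 mM sodium phosphate pH 7.4, 20% glycerol, 1 mM EDTA, with NADPH and [14C]-Δ4-dione (50 nM). Inhibitor in DMSO. [14C]-T and substrate identified against reference steroids and quantified. Percent transformation and percent inhibition calculated.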

[2] = target: T1, 17-beta-hydroxysteroid dehydrogenase type 3 (Rattus norvegicus); experiment: Inhibition of 17beta-HSD3 in rat testes microsomes using [14C]-4-androstene-3,17-dione as substrate measured based on 18% of initial enzyme transformation at 0.1 uM after 2 hrs; conditions: Testis; in short: as §1
[3] = target: T1, 17-beta-hydroxysteroid dehydrogenase type 3 (Rattus norvegicus); experiment: Inhibition of 17beta-HSD3 in rat testes microsomes using [14C]-4-androstene-3,17-dione as substrate measured based on 18% of initial enzyme transformation at 0.01 uM after 2 hrs; conditions: Testis; in short: as §1
LAPC4 [4] = experiment: Androgenic activity in human LAPC4 cells expressing androgen receptor assessed as induction of cell proliferation at 1 uM after 3 days by MTS assay relative to control; type: functional
In short: (§2)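 LAPC-4 (AR+) cells in RPMI-1640 with 5% dextran-coated charcoal-treated FBS to remove hormones. Triplicate cultures of 10,000 cells preincubated 24 h at 37 °C, 5% CO2. Compounds from 10^-2 M DMSO stock, diluted in medium, added for 3 days (final DMSO 0.05%; vehicle controls). Growth read by MTS. Androgenicity = % proliferation minus basal set at 100%.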

LAPC4 [5] = experiment: Androgenic activity in human LAPC4 cells expressing androgen receptor assessed as induction of cell proliferation at 0.1 uM after 3 days by MTS assay relative to control; type: functional; in short: as §2
[6] = target: T1, 17-beta-hydroxysteroid dehydrogenase type 3 (Rattus norvegicus); experiment: Inhibition of 17beta-HSD3 in rat testes microsomes using [14C]-4-androstene-3,17-dione as substrate measured based on 4% of initial enzyme transformation at 10 uM after 2 hrs; conditions: Testis; in short: as §1
[7] = target: T1, 17-beta-hydroxysteroid dehydrogenase type 3 (Rattus norvegicus); experiment: Inhibition of 17beta-HSD3 in rat testes microsomes using [14C]-4-androstene-3,17-dione as substrate measured based on 4% of initial enzyme transformation at 1 uM after 2 hrs; conditions: Testis; in short: as §1

Compound	inhibition [1]	inhibition [2]	inhibition [3]	Activity (LAPC4 [4])	Activity (LAPC4 [5])	inhibition [6]	inhibition [7]
C[C@]12CC[C@@]3(C[C@@H]1CC[C@@H]1[C@@H]2CC[C@]2(C)C(=O)CC[C@@H]12)CN(Cc1cccc2ccccc12)CC(=O)O3	94.5%	79.1%	12.8%	9.3%	3.8%	–	–
COC(=O)[C@H](Cc1ccccc1)N1C[C@]2(CC[C@@]3(C)[C@@H](CC[C@@H]4[C@@H]3CC[C@]3(C)C(=O)CC[C@@H]43)C2)OC1=O	–	48.3%	–	0%	0%	87.7%	72.1%
C[C@]12CC[C@@]3(C[C@@H]1CC[C@@H]1[C@@H]2CC[C@]2(C)C(=O)CC[C@@H]12)CN(Cc1cn(Cc2ccccc2)nn1)CC(=O)O3	85.3%	42.2%	5.1%	17.7%	10%	–	–
COC(=O)[C@H](CC(C)C)N1C[C@]2(CC[C@@]3(C)[C@@H](CC[C@@H]4[C@@H]3CC[C@]3(C)C(=O)CC[C@@H]43)C2)OC1=O	93.6%	57.6%	–	8.4%	0%	88.4%	82.3%
COC(=O)[C@@H](Cc1ccccc1)N1C[C@]2(CC[C@@]3(C)[C@@H](CC[C@@H]4[C@@H]3CC[C@]3(C)C(=O)CC[C@@H]43)C2)OC1=O	–	56.1%	–	29.2%	0%	80.8%	74.3%
C[C@]12CC[C@@]3(C[C@@H]1CC[C@@H]1[C@@H]2CC[C@]2(C)C(=O)CC[C@@H]12)CN(Cc1ccccc1)[C@H](Cc1ccccc1)C(=O)O3	–	–	–	50.1%	9.9%	–	61.7%
C[C@]12CC[C@@]3(C[C@@H]1CC[C@@H]1[C@@H]2CC[C@]2(C)C(=O)CC[C@@H]12)CN(Cc1ccc(I)cc1)CC(=O)O3	95.3%	79%	12.2%	15.9%	0.9%	–	–
C[C@]12CC[C@@]3(C[C@@H]1CC[C@@H]1[C@@H]2CC[C@]2(C)C(=O)CC[C@@H]12)CN(Cc1ccc2ccccc2c1)CC(=O)O3	93.2%	88.3%	0%	16.5%	22.3%	–	–
C=CCN1CC(=O)O[C@@]2(CC[C@@]3(C)[C@@H](CC[C@@H]4[C@@H]3CC[C@]3(C)C(=O)CC[C@@H]43)C2)C1	89%	48.6%	8.4%	11.3%	31%	–	–
C[C@]12CC[C@@]3(C[C@@H]1CC[C@@H]1[C@@H]2CC[C@]2(C)C(=O)CC[C@@H]12)CN(Cc1ccccc1C(F)(F)F)CC(=O)O3	83%	77.9%	24.4%	36.9%	0.5%	–	–
C[C@]12CC[C@]3(CN[C@H](Cc4ccccc4)C(=O)O3)C[C@@H]1CC[C@@H]1[C@@H]2CC[C@]2(C)C(=O)CC[C@@H]12	–	–	–	15.3%	0%	70.6%	–
C#CCN1CC(=O)O[C@@]2(CC[C@@]3(C)[C@@H](CC[C@@H]4[C@@H]3CC[C@]3(C)C(=O)CC[C@@H]43)C2)C1	80.7%	34.1%	0.1%	25.5%	20.1%	–	–
CC(C)C[C@H]1NC[C@]2(CC[C@@]3(C)[C@@H](CC[C@@H]4[C@@H]3CC[C@]3(C)C(=O)CC[C@@H]43)C2)OC1=O	–	17.9%	–	23.6%	7.9%	77.7%	50.2%
C[C@]12CC[C@]3(CNCC(=O)O3)C[C@@H]1CC[C@@H]1[C@@H]2CC[C@]2(C)C(=O)CC[C@@H]12	–	0%	–	32%	9.7%	82%	44.7%
C[C@]12CC[C@@]3(C[C@@H]1CC[C@@H]1[C@@H]2CC[C@]2(C)C(=O)CC[C@@H]12)CN(Cc1ccccc1)[C@@H](Cc1ccccc1)C(=O)O3	–	–	–	53.7%	6.1%	83.6%	81%
O=C1OC2(CCCCC2)CN(Cc2cn(Cc3ccccc3)nn2)[C@H]1Cc1ccccc1	13.3%	9.4%	0%	12.4%	2.5%	–	–
CC(C)C[C@@H]1NC[C@]2(CC[C@@]3(C)[C@@H](CC[C@@H]4[C@@H]3CC[C@]3(C)C(=O)CC[C@@H]43)C2)OC1=O	84.9%	39.4%	–	11.1%	14.5%	83.8%	69.3%
C[C@]12CC[C@@]3(C[C@@H]1CC[C@@H]1[C@@H]2CC[C@]2(C)C(=O)CC[C@@H]12)CN(Cc1ccc(C(F)(F)F)cc1C(F)(F)F)CC(=O)O3	89.6%	64.1%	18.3%	27%	0%	–	–
CC(C)C[C@@H]1C(=O)O[C@@]2(CC[C@@]3(C)[C@@H](CC[C@@H]4[C@@H]3CC[C@]3(C)C(=O)CC[C@@H]43)C2)CN1Cc1ccccc1	–	45.9%	–	47.7%	6.2%	82.3%	56.5%
C[C@]12CC[C@@]3(C[C@@H]1CC[C@@H]1[C@@H]2CC[C@]2(C)C(=O)CC[C@@H]12)CN(CC(CN1CCOCC1)OC(=O)C1CCCCC1)C(=O)O3 (stereo not given in full)	93.1%	51.5%	–	9.4%	4.8%	97.2%	93.9%
COC(=O)CN1C[C@]2(CC[C@@]3(C)[C@@H](CC[C@@H]4[C@@H]3CC[C@]3(C)C(=O)CC[C@@H]43)C2)OC1=O	–	9%	–	33.8%	11%	80.8%	54.6%
C[C@]12CCC(=O)C[C@@H]1CC[C@@H]1[C@@H]2CC[C@]2(C)[C@@H](O)CC[C@@H]12 [STANOLONE]	–	–	–	51.5%	28.8%	–	–
C[C@]12CC[C@@]3(C[C@@H]1CC[C@@H]1[C@@H]2CC[C@]2(C)C(=O)CC[C@@H]12)CN(Cc1ccc(-c2cccc(C(F)(F)F)c2)cc1)CC(=O)O3	84.9%	84.8%	26.1%	14.3%	13.5%	–	–
CC(C)C[C@H]1C(=O)O[C@@]2(CC[C@@]3(C)[C@@H](CC[C@@H]4[C@@H]3CC[C@]3(C)C(=O)CC[C@@H]43)C2)CN1Cc1ccccc1	93.1%	62.9%	–	44.2%	8.4%	87.1%	77.3%
C[C@]12CC[C@@]3(C[C@@H]1CC[C@@H]1[C@@H]2CC[C@]2(C)C(=O)CC[C@@H]12)CN(Cc1cccc(C(F)(F)F)c1)CC(=O)O3	94.2%	54.1%	17.7%	27%	0%	–	–
C[C@]12CC[C@@]3(C[C@@H]1CC[C@@H]1[C@@H]2CC[C@]2(C)C(=O)CC[C@@H]12)CN(Cc1cc(C(F)(F)F)cc(C(F)(F)F)c1)CC(=O)O3	94.4%	61.6%	15.1%	5.9%	12%	–	–
C#CCN1CC2(CCCCC2)OC(=O)[C@@H]1Cc1ccccc1	0%	0%	0%	0%	11.1%	–	–
C[C@]12CC[C@]3(CN[C@@H](Cc4ccccc4)C(=O)O3)C[C@@H]1CC[C@@H]1[C@@H]2CC[C@]2(C)C(=O)CC[C@@H]12	–	–	–	36.5%	3.9%	88.2%	75%
